Laboratory results published in ChEMBL document CHEMBL4387720, “Lead generation of 1,2-dithiolanes as exon 19 and exon 21 mutant EGFR tyrosine kinase inhibitors” (Bioorg Med Chem Lett, 2019).

Experiments:
[1] = target: Epidermal growth factor receptor (Homo sapiens, UniProt P00533, G719S); experiment: Binding affinity to human partial length EGFR G719S mutant (R669 to V1011 residues) expressed in bacterial expression system by KinomeScan assay
How it was run: (§1)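 Competition binding against an immobilized active-site-directed ligand. Bound kinase is quantified by qPCR of its DNA tag. Kd values come from duplicate 11-point dose-response curves.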

[2] = target: Epidermal growth factor receptor (Homo sapiens, UniProt P00533, S752-I759DEL); experiment: Binding affinity to human partial length EGFR S752-I759 deletion mutant expressed in bacterial expression system by KinomeScan assay; how it was run: as §1
Epidermal growth factor receptor (Homo sapiens, UniProt P00533, S752-I759DEL), sequence (P00533 whole entry S752-I759del, looked up, the tested form may be a part): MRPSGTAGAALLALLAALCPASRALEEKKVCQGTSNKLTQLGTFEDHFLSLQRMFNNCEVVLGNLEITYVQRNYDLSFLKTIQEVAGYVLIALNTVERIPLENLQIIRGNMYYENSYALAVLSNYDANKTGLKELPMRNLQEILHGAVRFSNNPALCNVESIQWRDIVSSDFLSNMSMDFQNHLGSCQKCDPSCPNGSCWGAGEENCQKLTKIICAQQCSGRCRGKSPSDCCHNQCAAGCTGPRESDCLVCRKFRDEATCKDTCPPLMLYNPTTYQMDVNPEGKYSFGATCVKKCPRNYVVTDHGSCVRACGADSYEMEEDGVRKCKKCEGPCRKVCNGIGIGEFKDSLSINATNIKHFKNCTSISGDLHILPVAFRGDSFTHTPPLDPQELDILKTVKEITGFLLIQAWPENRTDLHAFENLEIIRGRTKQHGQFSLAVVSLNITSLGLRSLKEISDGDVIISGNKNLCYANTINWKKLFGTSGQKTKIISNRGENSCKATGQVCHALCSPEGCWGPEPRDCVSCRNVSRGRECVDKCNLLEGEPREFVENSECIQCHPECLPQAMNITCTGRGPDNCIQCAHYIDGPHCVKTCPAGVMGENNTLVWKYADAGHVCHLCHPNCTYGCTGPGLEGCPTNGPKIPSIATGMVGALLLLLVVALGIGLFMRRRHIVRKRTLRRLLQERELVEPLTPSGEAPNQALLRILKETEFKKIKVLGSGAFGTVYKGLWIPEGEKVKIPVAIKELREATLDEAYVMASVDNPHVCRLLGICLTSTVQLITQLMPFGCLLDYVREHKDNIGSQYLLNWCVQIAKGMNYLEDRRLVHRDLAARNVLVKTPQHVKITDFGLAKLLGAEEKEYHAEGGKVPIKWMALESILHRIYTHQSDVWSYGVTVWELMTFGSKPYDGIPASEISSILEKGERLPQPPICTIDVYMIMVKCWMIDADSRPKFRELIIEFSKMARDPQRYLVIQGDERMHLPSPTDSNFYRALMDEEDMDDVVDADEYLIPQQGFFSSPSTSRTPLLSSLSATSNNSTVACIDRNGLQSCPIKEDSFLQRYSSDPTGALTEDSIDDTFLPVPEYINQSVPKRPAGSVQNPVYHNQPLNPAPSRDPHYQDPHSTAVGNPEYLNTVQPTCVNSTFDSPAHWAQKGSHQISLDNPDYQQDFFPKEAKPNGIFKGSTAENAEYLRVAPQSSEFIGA

[3] = target: T1, Epidermal growth factor receptor (Homo sapiens, UniProt P00533, L858R); experiment: Binding affinity to human partial length EGFR L858R mutant (R669 to V1011 residues) expressed in bacterial expression system by kinomescan assay
T1 sequence (P00533 25-1210 L858R limits assumed): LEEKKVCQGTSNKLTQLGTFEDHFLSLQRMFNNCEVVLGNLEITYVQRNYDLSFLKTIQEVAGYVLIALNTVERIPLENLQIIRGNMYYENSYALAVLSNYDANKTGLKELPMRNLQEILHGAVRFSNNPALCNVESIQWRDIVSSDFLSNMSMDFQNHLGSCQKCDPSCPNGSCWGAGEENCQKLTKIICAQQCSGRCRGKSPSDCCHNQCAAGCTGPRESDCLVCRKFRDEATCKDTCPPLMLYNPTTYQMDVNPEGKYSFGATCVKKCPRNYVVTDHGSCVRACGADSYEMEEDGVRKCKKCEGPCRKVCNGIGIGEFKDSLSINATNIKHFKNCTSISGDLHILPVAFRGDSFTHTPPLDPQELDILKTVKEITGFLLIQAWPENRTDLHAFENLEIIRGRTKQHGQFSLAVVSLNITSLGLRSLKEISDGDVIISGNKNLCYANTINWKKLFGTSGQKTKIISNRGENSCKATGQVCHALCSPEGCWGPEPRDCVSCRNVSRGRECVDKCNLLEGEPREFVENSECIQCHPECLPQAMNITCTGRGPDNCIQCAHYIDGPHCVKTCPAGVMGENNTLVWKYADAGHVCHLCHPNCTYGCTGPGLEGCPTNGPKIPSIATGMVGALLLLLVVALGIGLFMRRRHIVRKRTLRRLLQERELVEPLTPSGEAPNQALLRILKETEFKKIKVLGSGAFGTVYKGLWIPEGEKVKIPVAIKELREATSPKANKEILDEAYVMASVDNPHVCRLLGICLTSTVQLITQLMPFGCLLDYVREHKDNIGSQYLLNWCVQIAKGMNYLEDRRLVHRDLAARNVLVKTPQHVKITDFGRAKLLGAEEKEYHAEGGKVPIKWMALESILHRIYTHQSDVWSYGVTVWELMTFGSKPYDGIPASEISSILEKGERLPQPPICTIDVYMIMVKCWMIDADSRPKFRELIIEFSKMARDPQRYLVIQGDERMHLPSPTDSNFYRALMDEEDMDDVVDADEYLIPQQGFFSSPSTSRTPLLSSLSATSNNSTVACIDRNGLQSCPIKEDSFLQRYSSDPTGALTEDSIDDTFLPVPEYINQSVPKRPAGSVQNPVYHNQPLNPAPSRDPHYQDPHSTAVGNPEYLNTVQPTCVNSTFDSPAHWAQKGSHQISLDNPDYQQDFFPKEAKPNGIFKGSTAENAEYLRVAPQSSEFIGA
How it was run: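 Competition binding against an immobilized active-site-directed ligand; bound kinase quantified by qPCR of its DNA tag. Kd taken from duplicate 11-point dose-response curves.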

Cytochrome P450 3A4 = Cytochrome P450 3A4 (Homo sapiens, UniProt P08684); experiment: Inhibition of CYP3A4 (unknown origin); type: ADME
Cytochrome P450 3A4, sequence (P08684 whole entry): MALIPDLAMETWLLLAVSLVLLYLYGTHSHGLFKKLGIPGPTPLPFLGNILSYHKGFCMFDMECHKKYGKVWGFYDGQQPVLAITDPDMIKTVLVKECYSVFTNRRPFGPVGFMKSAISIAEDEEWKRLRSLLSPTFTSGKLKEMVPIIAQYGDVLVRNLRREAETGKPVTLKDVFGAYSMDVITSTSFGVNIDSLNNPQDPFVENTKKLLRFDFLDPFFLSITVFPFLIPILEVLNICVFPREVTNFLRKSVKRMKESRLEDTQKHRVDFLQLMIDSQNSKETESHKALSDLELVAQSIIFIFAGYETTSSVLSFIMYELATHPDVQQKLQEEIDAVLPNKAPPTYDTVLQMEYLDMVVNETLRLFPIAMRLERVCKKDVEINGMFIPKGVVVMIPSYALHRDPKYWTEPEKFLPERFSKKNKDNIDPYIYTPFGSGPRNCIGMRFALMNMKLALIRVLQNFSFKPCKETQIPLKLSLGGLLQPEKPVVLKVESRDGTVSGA

NCI-H460 = experiment: Therapeutic index, ratio of LC50 for human NCI-H460 cells to GI50 for human NCI-H460 cells; type: functional
How it was run: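 NCI-60 panel cell growth assay. Five-point dose-response curves; each value is the average of 2 experiments. […] Therapeutic index is calculated as LC50/GI50.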

MOLT-4 = experiment: Therapeutic index, ratio of LC50 for human MOLT4 cells to GI50 for human MOLT4 cells; type: functional
How it was run: (§2)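 NCI-60 panel screen using five-dose response curves, each value an average of 2 experiments. […] The therapeutic index is calculated as LC50/GI50 for the same cell line.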

[4] = Half life in rat hepatocytes; type: ADME, cell-based, Hepatocyte
CCRF-CEM [5] = experiment: Therapeutic index, ratio of LC50 for human CCRF-CEM cells to GI50 for human CCRF-CEM cells; type: functional; how it was run: as §2
Cytochrome P450 2B6 = Cytochrome P450 2B6 (Homo sapiens, UniProt P20813); experiment: Inhibition of CYP2B6 (unknown origin); type: ADME
Cytochrome P450 2B6, sequence (P20813 whole entry): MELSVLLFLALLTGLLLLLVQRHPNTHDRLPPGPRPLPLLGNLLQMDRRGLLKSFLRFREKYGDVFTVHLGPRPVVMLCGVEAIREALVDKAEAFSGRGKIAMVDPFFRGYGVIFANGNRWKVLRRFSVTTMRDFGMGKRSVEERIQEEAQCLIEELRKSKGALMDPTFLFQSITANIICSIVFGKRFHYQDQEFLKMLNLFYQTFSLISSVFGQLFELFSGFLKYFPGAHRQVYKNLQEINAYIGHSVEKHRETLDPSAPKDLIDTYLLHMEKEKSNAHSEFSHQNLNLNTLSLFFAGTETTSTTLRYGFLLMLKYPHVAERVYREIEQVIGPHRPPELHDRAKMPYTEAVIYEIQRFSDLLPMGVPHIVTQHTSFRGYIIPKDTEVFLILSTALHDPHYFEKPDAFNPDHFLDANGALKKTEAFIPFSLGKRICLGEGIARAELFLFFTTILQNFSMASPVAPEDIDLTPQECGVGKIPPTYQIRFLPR

CCRF-CEM [6] = experiment: Cytotoxicity against human CCRF-CEM cells assessed as reduction in measured protein incubated for 48 hrs by SRB assay; type: functional; settings: read-out: LC50 (the source's name)
How it was run: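 Tested in the NCI-60 panel with a five-dose response curve, each value the mean of 2 experiments.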

[7] = target: T1, Epidermal growth factor receptor
[8] = target: T1, Epidermal growth factor receptor; experiment: Binding affinity to human partial length EGFR L858R mutant (R669 to V1011 residues) expressed in bacterial expression system under full equilibrating condition by scanKINETIC assay
How it was run: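 Binding kinetics are read from Kd values measured under four dose-response arms. Arm A is full equilibration. Arm B is equilibrate, then 3-fold dilution, then equilibrate. Arm C is partial equilibration. Arm D is predilution followed by full equilibration. Comparing the arms assesses reversibility of binding.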

Epidermal growth factor receptor (Homo sapiens, UniProt P00533, G719S), sequence (P00533 25-1210 G719S limits assumed): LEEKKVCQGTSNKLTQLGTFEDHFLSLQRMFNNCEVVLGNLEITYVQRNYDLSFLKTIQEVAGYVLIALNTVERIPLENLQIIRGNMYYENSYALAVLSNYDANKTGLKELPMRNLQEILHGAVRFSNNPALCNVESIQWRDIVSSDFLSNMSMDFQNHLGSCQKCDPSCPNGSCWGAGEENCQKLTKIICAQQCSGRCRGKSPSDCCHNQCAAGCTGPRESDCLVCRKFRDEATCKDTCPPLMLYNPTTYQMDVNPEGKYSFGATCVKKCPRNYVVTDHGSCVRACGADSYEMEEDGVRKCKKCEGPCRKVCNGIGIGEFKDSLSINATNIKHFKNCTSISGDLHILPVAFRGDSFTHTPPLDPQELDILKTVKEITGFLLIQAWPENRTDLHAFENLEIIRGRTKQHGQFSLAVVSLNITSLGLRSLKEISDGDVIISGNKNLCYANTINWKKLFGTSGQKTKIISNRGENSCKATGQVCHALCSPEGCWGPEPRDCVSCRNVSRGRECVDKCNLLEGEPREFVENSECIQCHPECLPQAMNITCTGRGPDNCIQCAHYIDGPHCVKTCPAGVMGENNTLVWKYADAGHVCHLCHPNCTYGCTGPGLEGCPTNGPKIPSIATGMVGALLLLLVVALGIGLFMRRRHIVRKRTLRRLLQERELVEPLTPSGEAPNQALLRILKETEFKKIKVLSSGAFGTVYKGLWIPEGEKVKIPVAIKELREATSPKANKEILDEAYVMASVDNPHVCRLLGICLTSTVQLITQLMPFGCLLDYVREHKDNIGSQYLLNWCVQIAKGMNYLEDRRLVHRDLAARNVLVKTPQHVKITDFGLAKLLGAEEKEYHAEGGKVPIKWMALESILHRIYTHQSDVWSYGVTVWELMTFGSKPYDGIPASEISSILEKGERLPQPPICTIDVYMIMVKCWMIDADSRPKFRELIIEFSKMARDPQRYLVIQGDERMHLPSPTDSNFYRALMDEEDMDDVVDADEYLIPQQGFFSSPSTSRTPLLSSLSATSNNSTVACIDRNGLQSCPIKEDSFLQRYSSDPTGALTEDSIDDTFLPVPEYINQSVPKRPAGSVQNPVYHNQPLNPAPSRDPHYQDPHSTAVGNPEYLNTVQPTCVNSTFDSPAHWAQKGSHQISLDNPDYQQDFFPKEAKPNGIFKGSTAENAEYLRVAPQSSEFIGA

`CCOc1cc2ncc(C#N)c(Nc3ccc(OCc4cccc(F)c4)c(Cl)c3)c2cc1NC(=O)CC1CCSS1` (configuration not stated) showed a Kd [1] of 14 nM, a Kd [2] of 10 nM and a Kd [3] of 9.6 nM. The IC50 (Cytochrome P450 3A4) was over 50000 nM, the TI (NCI-H460) was 4.1 and the TI (MOLT-4) was over 156. The half-life [4] was 53.6 min, the TI (CCRF-CEM [5]) was over 166 and the IC50 (Cytochrome P450 2B6) was over 50000 nM. The CC50 (CCRF-CEM [6]) was over 25000 nM, the IC50 [7] was 10.9 to 11 nM and the Kd [8] was 9.6 nM.
